Measured values as given in ChEMBL document CHEMBL4364254 (J Med Chem, 2019).
Calls of active or inactive are those of the source. No cut-off for these calls is given here.

What was measured:
Cytochrome P450 1A2 = Cytochrome P450 1A2 (Homo sapiens, UniProt P05177); experiment: Induction of CYP1A2 in human HepaRG cells at 10 uM measured after 24 hrs by qRT-PCR analysis relative to omeprazole; type: ADME, cell-based; details: hepatocytes
Summary of the method: (§1)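 Cryopreserved HepaRG cells were plated on collagen I in Williams' E medium with GlutaMAX. On day 4 they were treated with 10 μM compound in serum-free induction medium for 24 h at 37 °C; the vehicle was 1% DMSO. Positive controls were omeprazole 50 μM (CYP1A2), phenobarbital 1 mM (CYP2B6) and rifampicin 10 μM (CYP3A4). mRNA was read by TaqMan qPCR with GAPDH as reference, using ΔΔCt, and expressed as % of the positive control.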

Cytochrome P450 2B6 = Cytochrome P450 2B6 (Homo sapiens, UniProt P20813); experiment: Induction of CYP2B6 in human HepaRG cells at 10 uM measured after 24 hrs by qRT-PCR analysis relative to phenobarbital; type: ADME, cell-based; details: hepatocytes; summary of the method: as §1
Mus musculus = experiment: Anti-hepatosteatosis activity in ethanol-induced C57BL/6 mouse model of hepatic steatosis assessed as reduction in hepatic lipid accumulation at 0.03 to 0.3 mg/kg, po administered once daily via gavage for last 2 weeks of study measured post-last dose by oil red O staining-based light microscopic analysis; type: functional, organism-based
Summary of the method: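 Female C57BL/6J mice (9 weeks old, 19–21 g) were kept on Lieber–DeCarli liquid diet, with ethanol raised from 1 to 5% (v/v) over 15 d and then held for 4 weeks, pair-fed. Dosing was 0.03, 0.1 or 0.3 mg/kg by oral gavage once daily for the last 2 weeks, in 0.5% Na-CMC/1% NMP/0.3% Tween 80. Read-outs were Oil Red O on 10 μm liver sections imaged at 10× and liver weight normalized to brain weight. n = 6–10 per group; t test versus ethanol + vehicle.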

[1] = target: Alpha-1A adrenergic receptor (Homo sapiens, UniProt P35348); experiment: Displacement of [3H]prazosin from recombinant human alpha 1A adrenoceptor after 60 mins by scintillation counting analysis
[2] = target: Beta-1 adrenergic receptor (Homo sapiens, UniProt P08588); experiment: Displacement of [3H](-)CGP12177 from recombinant human beta1 adrenergic receptor after 60 mins by scintillation counting analysis
[3] = target: Beta-2 adrenergic receptor (Homo sapiens, UniProt P07550); experiment: Displacement of [3H](-)CGP12177 from recombinant human beta2 adrenergic receptor after 120 mins by scintillation counting analysis
D(1A) dopamine receptor = D(1A) dopamine receptor (Homo sapiens, UniProt P21728); experiment: Displacement of [3H]SCH23390 from recombinant human D1 receptor after 60 mins by scintillation counting analysis
[4] = target: Muscarinic acetylcholine receptor M1 (Homo sapiens, UniProt P11229); experiment: Displacement of [3H]pirenzepine from recombinant human M1 receptor after 60 mins by scintillation counting analysis
[5] = target: Muscarinic acetylcholine receptor M3 (Homo sapiens, UniProt P20309); experiment: Displacement of [3H]4-DAMP from recombinant human M3 receptor after 60 mins by scintillation counting analysis
[6] = target: Delta-type opioid receptor (Homo sapiens, UniProt P41143); experiment: Displacement of [3H]DADLE from recombinant human DOR after 60 mins by scintillation counting analysis
[7] = target: 5-hydroxytryptamine receptor 1B (Homo sapiens, UniProt P28222); experiment: Displacement of [3H]GR125743 from recombinant human 5HT1B after 60 mins by scintillation counting analysis
[8] = target: 5-hydroxytryptamine receptor 2B (Homo sapiens, UniProt P41595); experiment: Displacement of [125I](+/-)DOI from recombinant human 5HT2B receptor after 60 mins by scintillation counting analysis
[9] = target: Sodium-dependent noradrenaline transporter (Homo sapiens, UniProt P23975); experiment: Displacement of [3H]nisoxetine from recombinant human norepinephrine transporter after 120 mins by scintillation counting analysis
[10] = target: GABA-A receptor; anion channel; experiment: Displacement of [3H]flunitrazepam from rat brain GABAA ion channel after 60 mins by scintillation counting analysis
Glutamate NMDA receptor = experiment: Displacement of [3H]CGP 39653 from rat brain NMDA receptor after 60 mins by scintillation counting analysis
[11] = target: 5-hydroxytryptamine receptor 3A (Homo sapiens, UniProt P46098); experiment: Displacement of [3H]BRL43694 from recombinant human 5HT3 receptor after 120 mins by scintillation counting analysis
[12] = Displacement of [125I]alpha-dendrotoxin from rat brain voltage-gated potassium ion channel after 60 mins by scintillation counting analysis
[13] = Displacement of [3H]batrachotoxinin from rat brain voltage-gated sodium ion channel site 2 after 60 mins by scintillation counting analysis
[14] = target: Tyrosine-protein kinase Lck (Homo sapiens, UniProt P06239); experiment: Activity at recombinant human LCK using Ulight-Poly GAT[EAY(1:1:1)]n as substrate measured after 10 mins by LANCE assay
[15] = target: Prostaglandin G/H synthase 1 (Homo sapiens, UniProt P23219); experiment: Activity at human recombinant COX1 using arachidonic acid as substrate measured after 3 mins by ADHP reagent based fluorescence assay
[16] = target: Prostaglandin G/H synthase 2 (Homo sapiens, UniProt P35354); experiment: Activity at human recombinant COX2 using arachidonic acid as substrate measured after 5 mins by ADHP reagent based fluorescence assay
Acetylcholinesterase = Acetylcholinesterase (Homo sapiens, UniProt P22303); experiment: Activity at human recombinant ACHE using acetylthiocholine as substrate measured after 30 mins by spectrophotometric assay
[17] = target: Amine oxidase [flavin-containing] A (Rattus norvegicus, UniProt P21396); experiment: Displacement of [3H]Ro41-1049 from rat brain MAOA after 60 mins by scintillation counting analysis
Sequence of Amine oxidase [flavin-containing] A (P21396 whole entry): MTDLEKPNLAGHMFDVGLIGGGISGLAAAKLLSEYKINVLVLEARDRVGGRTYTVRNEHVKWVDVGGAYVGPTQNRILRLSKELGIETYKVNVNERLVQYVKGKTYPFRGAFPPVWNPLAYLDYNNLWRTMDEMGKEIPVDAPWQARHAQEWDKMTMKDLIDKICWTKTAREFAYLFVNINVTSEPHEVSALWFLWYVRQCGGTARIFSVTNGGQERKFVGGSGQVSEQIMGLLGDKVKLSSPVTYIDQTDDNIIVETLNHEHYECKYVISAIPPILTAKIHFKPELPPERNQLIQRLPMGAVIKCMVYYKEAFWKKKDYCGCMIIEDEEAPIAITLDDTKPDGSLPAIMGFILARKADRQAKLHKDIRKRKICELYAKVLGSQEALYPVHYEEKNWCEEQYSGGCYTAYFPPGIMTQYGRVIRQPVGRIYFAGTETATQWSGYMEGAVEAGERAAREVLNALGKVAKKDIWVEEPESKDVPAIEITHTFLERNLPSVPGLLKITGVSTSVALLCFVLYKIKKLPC

Sequence of D(1A) dopamine receptor (P21728 whole entry): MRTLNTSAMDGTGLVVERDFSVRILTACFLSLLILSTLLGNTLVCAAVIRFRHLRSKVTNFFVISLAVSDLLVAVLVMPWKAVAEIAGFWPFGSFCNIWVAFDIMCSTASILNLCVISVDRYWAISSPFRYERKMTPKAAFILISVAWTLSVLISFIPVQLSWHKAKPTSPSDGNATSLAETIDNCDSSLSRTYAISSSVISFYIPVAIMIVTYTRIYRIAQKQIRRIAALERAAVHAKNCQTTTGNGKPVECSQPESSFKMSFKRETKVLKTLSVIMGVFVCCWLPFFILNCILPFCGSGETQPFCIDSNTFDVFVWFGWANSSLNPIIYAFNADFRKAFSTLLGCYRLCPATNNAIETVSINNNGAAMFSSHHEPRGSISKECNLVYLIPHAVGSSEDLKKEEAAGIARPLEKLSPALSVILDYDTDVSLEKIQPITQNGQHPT
Sequence of Alpha-1A adrenergic receptor (P35348 whole entry): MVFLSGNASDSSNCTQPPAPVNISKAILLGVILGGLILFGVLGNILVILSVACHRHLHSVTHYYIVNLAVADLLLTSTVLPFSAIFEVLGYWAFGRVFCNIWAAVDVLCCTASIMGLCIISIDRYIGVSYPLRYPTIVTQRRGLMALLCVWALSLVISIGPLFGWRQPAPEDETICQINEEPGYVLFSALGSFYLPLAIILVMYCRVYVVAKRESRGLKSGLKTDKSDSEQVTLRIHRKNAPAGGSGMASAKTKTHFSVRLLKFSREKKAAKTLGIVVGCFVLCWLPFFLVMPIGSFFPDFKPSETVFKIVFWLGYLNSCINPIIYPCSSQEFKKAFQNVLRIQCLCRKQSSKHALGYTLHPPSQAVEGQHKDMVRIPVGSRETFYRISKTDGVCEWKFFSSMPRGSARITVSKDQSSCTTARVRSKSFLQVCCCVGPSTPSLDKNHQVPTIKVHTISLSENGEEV
Sequence of Beta-1 adrenergic receptor (P08588 whole entry): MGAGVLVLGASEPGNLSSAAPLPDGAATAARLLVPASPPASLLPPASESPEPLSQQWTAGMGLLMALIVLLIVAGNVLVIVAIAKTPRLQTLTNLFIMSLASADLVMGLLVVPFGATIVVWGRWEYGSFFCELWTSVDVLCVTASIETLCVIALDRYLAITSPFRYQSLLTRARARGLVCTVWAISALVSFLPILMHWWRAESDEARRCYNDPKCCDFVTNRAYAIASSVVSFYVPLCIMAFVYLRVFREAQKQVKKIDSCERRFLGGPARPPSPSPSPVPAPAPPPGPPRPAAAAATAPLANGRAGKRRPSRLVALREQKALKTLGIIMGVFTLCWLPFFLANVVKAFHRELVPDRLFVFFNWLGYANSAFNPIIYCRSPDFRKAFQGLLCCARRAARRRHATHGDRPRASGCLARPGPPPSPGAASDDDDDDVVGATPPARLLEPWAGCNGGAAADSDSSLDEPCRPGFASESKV
Sequence of Beta-2 adrenergic receptor (P07550 whole entry): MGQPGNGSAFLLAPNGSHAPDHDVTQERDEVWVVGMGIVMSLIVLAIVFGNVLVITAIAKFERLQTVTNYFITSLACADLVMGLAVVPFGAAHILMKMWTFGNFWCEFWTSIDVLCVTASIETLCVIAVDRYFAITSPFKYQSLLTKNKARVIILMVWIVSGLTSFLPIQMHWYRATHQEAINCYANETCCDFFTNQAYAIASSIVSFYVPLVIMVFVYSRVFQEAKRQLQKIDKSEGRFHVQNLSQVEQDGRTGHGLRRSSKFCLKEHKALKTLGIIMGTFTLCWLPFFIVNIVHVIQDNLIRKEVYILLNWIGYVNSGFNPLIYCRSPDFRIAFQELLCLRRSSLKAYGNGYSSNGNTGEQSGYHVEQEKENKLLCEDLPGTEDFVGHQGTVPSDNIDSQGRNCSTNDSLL
Sequence of 5-hydroxytryptamine receptor 1B (P28222 whole entry): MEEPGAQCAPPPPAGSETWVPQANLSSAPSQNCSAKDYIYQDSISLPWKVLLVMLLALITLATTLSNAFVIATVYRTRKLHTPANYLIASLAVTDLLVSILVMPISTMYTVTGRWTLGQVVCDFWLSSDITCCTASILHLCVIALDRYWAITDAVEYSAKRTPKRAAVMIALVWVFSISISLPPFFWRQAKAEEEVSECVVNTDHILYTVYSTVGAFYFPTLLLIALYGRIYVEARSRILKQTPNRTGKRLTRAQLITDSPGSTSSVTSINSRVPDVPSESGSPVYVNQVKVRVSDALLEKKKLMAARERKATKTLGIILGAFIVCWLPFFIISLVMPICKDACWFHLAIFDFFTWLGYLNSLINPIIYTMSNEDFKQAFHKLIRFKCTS
Sequence of Delta-type opioid receptor (P41143 whole entry): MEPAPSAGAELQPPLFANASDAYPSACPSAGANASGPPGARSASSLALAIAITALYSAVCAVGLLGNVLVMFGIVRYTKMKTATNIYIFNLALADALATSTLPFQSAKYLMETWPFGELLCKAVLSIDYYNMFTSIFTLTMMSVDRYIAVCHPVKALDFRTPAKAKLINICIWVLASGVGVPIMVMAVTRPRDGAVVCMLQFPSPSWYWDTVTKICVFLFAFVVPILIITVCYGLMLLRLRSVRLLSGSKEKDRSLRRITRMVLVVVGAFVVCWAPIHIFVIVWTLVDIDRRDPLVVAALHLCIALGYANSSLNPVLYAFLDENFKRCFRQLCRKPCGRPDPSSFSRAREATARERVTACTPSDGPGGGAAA
Sequence of Prostaglandin G/H synthase 2 (P35354 whole entry): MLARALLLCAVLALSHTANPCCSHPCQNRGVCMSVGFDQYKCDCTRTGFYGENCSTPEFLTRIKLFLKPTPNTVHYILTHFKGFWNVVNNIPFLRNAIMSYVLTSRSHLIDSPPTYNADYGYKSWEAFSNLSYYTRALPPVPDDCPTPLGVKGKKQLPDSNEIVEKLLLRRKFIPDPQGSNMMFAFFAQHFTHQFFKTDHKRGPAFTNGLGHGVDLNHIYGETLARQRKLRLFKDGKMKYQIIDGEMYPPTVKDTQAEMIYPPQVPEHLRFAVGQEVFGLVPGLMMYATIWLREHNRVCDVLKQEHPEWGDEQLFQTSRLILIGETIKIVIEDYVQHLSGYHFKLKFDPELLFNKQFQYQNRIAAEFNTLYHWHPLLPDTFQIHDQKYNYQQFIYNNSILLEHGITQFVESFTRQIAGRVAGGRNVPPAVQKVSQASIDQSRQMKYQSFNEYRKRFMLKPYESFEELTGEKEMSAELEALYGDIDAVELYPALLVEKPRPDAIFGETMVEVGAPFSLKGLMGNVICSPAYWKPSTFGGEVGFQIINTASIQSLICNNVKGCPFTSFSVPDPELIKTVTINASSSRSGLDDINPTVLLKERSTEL
Sequence of Muscarinic acetylcholine receptor M1 (P11229 whole entry): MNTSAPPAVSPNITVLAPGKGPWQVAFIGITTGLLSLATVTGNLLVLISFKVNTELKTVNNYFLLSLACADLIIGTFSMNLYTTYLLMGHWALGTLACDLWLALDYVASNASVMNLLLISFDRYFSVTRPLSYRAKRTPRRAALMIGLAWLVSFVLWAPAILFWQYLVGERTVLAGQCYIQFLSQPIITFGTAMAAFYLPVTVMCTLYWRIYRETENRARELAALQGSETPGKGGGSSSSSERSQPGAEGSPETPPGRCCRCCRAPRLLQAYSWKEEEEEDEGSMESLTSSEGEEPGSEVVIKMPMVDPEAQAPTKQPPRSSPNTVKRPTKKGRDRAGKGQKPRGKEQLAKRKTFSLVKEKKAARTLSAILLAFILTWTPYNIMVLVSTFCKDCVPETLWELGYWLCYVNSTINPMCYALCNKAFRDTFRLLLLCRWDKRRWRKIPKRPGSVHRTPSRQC
Sequence of 5-hydroxytryptamine receptor 2B (P41595 whole entry): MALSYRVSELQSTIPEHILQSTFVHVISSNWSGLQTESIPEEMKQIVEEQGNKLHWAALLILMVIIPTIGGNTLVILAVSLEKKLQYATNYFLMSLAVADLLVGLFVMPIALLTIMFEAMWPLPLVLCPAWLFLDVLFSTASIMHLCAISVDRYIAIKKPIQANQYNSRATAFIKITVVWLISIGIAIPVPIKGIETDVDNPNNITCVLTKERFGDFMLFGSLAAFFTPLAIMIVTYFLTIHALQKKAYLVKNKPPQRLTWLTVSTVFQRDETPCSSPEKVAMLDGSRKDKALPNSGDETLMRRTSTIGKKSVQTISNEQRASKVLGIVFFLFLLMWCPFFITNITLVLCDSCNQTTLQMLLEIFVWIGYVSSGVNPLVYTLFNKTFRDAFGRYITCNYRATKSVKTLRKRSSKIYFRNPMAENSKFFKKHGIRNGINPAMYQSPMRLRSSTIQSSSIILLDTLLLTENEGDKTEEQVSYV

## O=C(Nc1ccc(OC(F)F)nc1)NC1CCN(c2ncnc3c2nc(-c2ccccc2Cl)n3-c2ccc(Cl)cc2)CC1
Cytochrome P450 1A2
  Activity: < 1%
Cytochrome P450 2B6
  Activity: < 10%
Mus musculus
  Activity: Active
[1]
  EC50: > 10 µM
  IC50: > 10 µM
[2]
  EC50: > 10 µM
  IC50: > 10 µM
[3]
  EC50: > 10 µM
  IC50: > 10 µM
D(1A) dopamine receptor
  EC50: > 10 µM
  IC50: > 10 µM
[4]
  EC50: > 10 µM
  IC50: > 10 µM
[5]
  EC50: > 10 µM
  IC50: > 10 µM
[6]
  EC50: > 10 µM
  IC50: > 10 µM
[7]
  EC50: > 10 µM
  IC50: > 10 µM
[8]
  EC50: > 10 µM
  IC50: > 10 µM
[9]
  EC50: > 10 µM
  IC50: > 10 µM
[10]
  EC50: > 10 µM
  IC50: > 10 µM
Glutamate NMDA receptor
  EC50: > 10 µM
  IC50: > 10 µM
[11]
  EC50: > 10 µM
  IC50: > 10 µM
[12]
  EC50: > 10 µM
  IC50: > 10 µM
[13]
  EC50: > 10 µM
  IC50: > 10 µM
[14]
  EC50: > 10 µM
  IC50: > 10 µM
[15]
  EC50: > 10 µM
  IC50: > 10 µM
[16]
  EC50: > 10 µM
  IC50: > 10 µM
Acetylcholinesterase
  EC50: > 10 µM
  IC50: > 10 µM
[17]
  EC50: > 10 µM
  IC50: > 10 µM
